From ChEMBL document CHEMBL1155775, “Pharmacokinetics of the antiviral agent beta-D-2'-deoxy-2'-fluoro-2'-C-methylcytidine in rhesus monkeys” (Antimicrob Agents Chemother, 2007)

Key:
Hepatitis C virus = assay: Antiviral activity against HCV in human Huh7 cells by replicon based assay; assay type: functional, Hepacivirus hominis; conditions: Huh-7
HepG2 = assay: Cytotoxicity against human HepG2 cells; assay type: cell-based
[1] = Terminal half life in rhesus monkey at 33.3 mg/kg, po administered as single dose; assay type: ADME, organism-based, Macaca mulatta; parameters: dose 33.3 mg/kg, route oral; conditions: in vivo, read-out: beta t1/2 (converted)
In short: (§1)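 Three rhesus monkeys; single 33.3 mg/kg oral dose by gastric intubation in water, then after ≥4-week washout i.v. bolus via femoral vein in sterile normal saline; anesthetized (ketamine plus Telazol i.m.) for 4 h. Femoral venous blood at 0–24 h; serum by HPLC-UV 270 nm, 3TC internal standard. Noncompartmental analysis per animal and pooled; AUC by trapezoid extrapolated to infinity; F = AUCoral/AUCi.v.; MAT = MRToral − MRTi.v.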

[2] = Terminal half life in rhesus monkey at 33.3 mg/kg, iv administered as single dose; assay type: ADME, organism-based, Macaca mulatta; parameters: dose 33.3 mg/kg, route intravenous; conditions: in vivo, read-out: beta t1/2 (converted); in short: as §1
[3] = Tmax in rhesus monkey at 33.3 mg/kg, iv administered as single dose; assay type: ADME, organism-based, Macaca mulatta; parameters: dose 33.3 mg/kg, route intravenous; conditions: in vivo
In short: (§2)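 Three rhesus monkeys, anesthetised with ketamine plus tiletamine/zolazepam, received a single 33.3 mg/kg bolus in sterile normal saline via the femoral vein. Serum was acetonitrile-extracted with 3TC as internal standard and assayed by reverse-phase HPLC-UV at 270 nm. Peak concentration and its time were taken as observed; noncompartmental analysis.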

[4] = Cmax in rhesus monkey at 33.3 mg/kg, iv administered as single dose; assay type: ADME, organism-based, Macaca mulatta; parameters: dose 33.3 mg/kg, route intravenous; conditions: in vivo; in short: as §2
[5] = AUC in rhesus monkey at 33.3 mg/kg, iv administered as single dose; assay type: ADME, organism-based, Macaca mulatta; parameters: dose 33.3 mg/kg, route intravenous; conditions: plasma; in short: as §1
[6] = AUC in rhesus monkey at 33.3 mg/kg, po administered as single dose; assay type: ADME, organism-based, Macaca mulatta; parameters: dose 33.3 mg/kg, route oral; conditions: plasma; in short: as §1
Rhesus monkey [7] = assay: Apparent volume of distribution with respect to bioavailability in rhesus monkey at 33.3 mg/kg, iv administered as single dose; assay type: ADME, organism-based, Macaca mulatta; conditions: in vivo; in short: as §1
[8] = Apparent volume of distribution with respect to bioavailability in rhesus monkey at 33.3 mg/kg, po administered as single dose; assay type: ADME, organism-based, Macaca mulatta; conditions: in vivo, read-out: Vc/F; in short: as §1
[9] = Metabolic stability in human whole blood at 1000 dpm/pmol after 0.5 hrs at 37 degC; assay type: ADME, tissue-based; conditions: read-out: Stability
In short: (§3)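 3H-labeled nucleoside (10 μM, 1,000 dpm/pmol) incubated in human or monkey whole blood at 37°C for 0–48 h. Aliquots centrifuged, supernatant extracted with acetonitrile, dried, redissolved in water and run on ion-pairing reverse-phase C18 HPLC (ammonium acetate/tetrabutylammonium phosphate pH 7.0, methanol) to measure parent and deaminated product. Each time point in replicate.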

[10] = Metabolic stability in human whole blood at 1000 dpm/pmol after 1 hr at 37 degC; assay type: ADME, tissue-based; conditions: read-out: Stability; in short: as §3
[11] = Metabolic stability in human whole blood at 1000 dpm/pmol after 2 hrs at 37 degC; assay type: ADME, tissue-based; conditions: read-out: Stability; in short: as §3
[12] = Metabolic stability in human whole blood at 1000 dpm/pmol after 4 hrs at 37 degC; assay type: ADME, tissue-based; conditions: read-out: Stability; in short: as §3
[13] = Metabolic stability in human whole blood at 1000 dpm/pmol after 8 hrs at 37 degC; assay type: ADME, tissue-based; conditions: read-out: Stability; in short: as §3
[14] = Metabolic stability in human whole blood at 1000 dpm/pmol after 10 hrs at 37 degC; assay type: ADME, tissue-based; conditions: read-out: Stability; in short: as §3
[15] = Metabolic stability in human whole blood at 1000 dpm/pmol after 24 hrs at 37 degC; assay type: ADME, tissue-based; conditions: read-out: Stability; in short: as §3
[16] = Metabolic stability in human whole blood at 1000 dpm/pmol after 48 hrs at 37 degC; assay type: ADME, tissue-based; conditions: read-out: Stability; in short: as §3
[17] = Metabolic stability in rhesus monkey whole blood at 1000 dpm/pmol after 0.25 hrs at 37 degC; assay type: ADME, tissue-based, Macaca mulatta; conditions: read-out: Stability; in short: as §3
[18] = Metabolic stability in rhesus monkey whole blood at 1000 dpm/pmol after 0.5 hrs at 37 degC; assay type: ADME, tissue-based, Macaca mulatta; conditions: read-out: Stability; in short: as §3
[19] = Metabolic stability in rhesus monkey whole blood at 1000 dpm/pmol after 1 hr at 37 degC; assay type: ADME, tissue-based, Macaca mulatta; conditions: read-out: Stability; in short: as §3
[20] = Metabolic stability in rhesus monkey whole blood at 1000 dpm/pmol after 2 hrs at 37 degC; assay type: ADME, tissue-based, Macaca mulatta; conditions: read-out: Stability; in short: as §3
[21] = Metabolic stability in rhesus monkey whole blood at 1000 dpm/pmol after 4 hrs at 37 degC; assay type: ADME, tissue-based, Macaca mulatta; conditions: read-out: Stability; in short: as §3
[22] = Metabolic stability in rhesus monkey whole blood at 1000 dpm/pmol after 8 hrs at 37 degC; assay type: ADME, tissue-based, Macaca mulatta; conditions: read-out: Stability; in short: as §3
[23] = Metabolic stability in rhesus monkey whole blood at 1000 dpm/pmol after 10 hrs at 37 degC; assay type: ADME, tissue-based, Macaca mulatta; conditions: read-out: Stability; in short: as §3
[24] = Metabolic stability in rhesus monkey whole blood at 1000 dpm/pmol after 24 hrs at 37 degC; assay type: ADME, tissue-based, Macaca mulatta; conditions: read-out: Stability; in short: as §3
[25] = Metabolic stability in rhesus monkey whole blood at 1000 dpm/pmol after 48 hrs at 37 degC; assay type: ADME, tissue-based, Macaca mulatta; conditions: read-out: Stability; in short: as §3
[26] = Clearance in rhesus monkey at 33.3 mg/kg, po administered as single dose; assay type: ADME, organism-based, Macaca mulatta; parameters: dose 33.3 mg/kg, route oral; conditions: in vivo; in short: as §1
[27] = Stability in rhesus monkey urine at 33.3 mg/kg assessed as unchanged drug dose administered as single dose during 8 hrs; assay type: ADME, organism-based, Macaca mulatta; parameters: dose 33.3 mg/kg; conditions: read-out: Stability
In short: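 Catheterized rhesus monkeys given single 33.3 mg/kg oral or i.v. dose; urine collected in intervals over 0–8 h, kept on ice then frozen at −70°C; diluted 20-fold (oral) or 50-fold (i.v.), 3TC internal standard added, parent and deaminated uridine metabolite quantified by HPLC-UV 270 nm; percent of dose recovered.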

[28] = Apparent oral clearance in rhesus monkey at 33.3 mg/kg, po administered as single dose; assay type: ADME, organism-based, Macaca mulatta; parameters: dose 33.3 mg/kg, route oral; conditions: in vivo; in short: as §1
[29] = Mean residence time in rhesus monkey at 33.3 mg/kg, iv administered as single dose; assay type: ADME, organism-based, Macaca mulatta; parameters: dose 33.3 mg/kg, route intravenous; conditions: in vivo; in short: as §1
[30] = Mean residence time in rhesus monkey at 33.3 mg/kg, po administered as single dose; assay type: ADME, organism-based, Macaca mulatta; parameters: dose 33.3 mg/kg, route oral; conditions: in vivo; in short: as §1
[31] = Volume of distribution at steady state in rhesus monkey at 33.3 mg/kg, iv administered as single dose; assay type: ADME, organism-based, Macaca mulatta; parameters: dose 33.3 mg/kg, route intravenous; conditions: in vivo, read-out: Vdss; in short: as §1
[32] = Drug level in rhesus monkey cerebrospinal fluid at 33.3 mg/kg, iv administered as single dose after 1 hr; assay type: ADME, organism-based, Macaca mulatta; parameters: dose 33.3 mg/kg, route intravenous; conditions: read-out: Drug uptake
In short: (§4)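 Same three anesthetized rhesus monkeys given single 33.3 mg/kg oral (water, gastric intubation) or i.v. (saline, femoral vein) dose. CSF taken 1 h post-dose by cisternal or lumbar tap; 3TC internal standard added, analyzed by reverse-phase HPLC with UV detection at 270 nm against standards in water (0.1–25 μg/ml).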

[33] = Drug level in rhesus monkey cerebrospinal fluid at 33.3 mg/kg, po administered as single dose after 1 hr; assay type: ADME, organism-based, Macaca mulatta; parameters: dose 33.3 mg/kg, route oral; conditions: read-out: Drug uptake; in short: as §4
[34] = Drug level in rhesus monkey cerebrospinal fluid assessed as 2'-deoxy-2'-fluoro-2'-C-methyluridine level at 33.3 mg/kg, iv administered as single dose after 1 hr; assay type: ADME, organism-based, Macaca mulatta; parameters: dose 33.3 mg/kg, route intravenous; conditions: in vivo, read-out: Drug uptake; in short: as §4
Rhesus monkey [35] = assay: Mean absorption time in rhesus monkey at 33.3 mg/kg, po administered as single dose; assay type: ADME, organism-based, Macaca mulatta; parameters: dose 33.3 mg/kg, route oral; conditions: in vivo; in short: as §1
[36] = Oral bioavailability in rhesus monkey at 33.3 mg/kg, po administered as single dose; assay type: ADME, organism-based, Macaca mulatta; conditions: in vivo; in short: as §1
[37] = Metabolic stability in human whole blood at 1000 dpm/pmol after 0.25 hrs at 37 degC; assay type: ADME, tissue-based; conditions: read-out: Stability; in short: as §3
[38] = Clearance in rhesus monkey at 33.3 mg/kg, iv administered as single dose; conditions: in vivo
[39] = Metabolic stability in human whole blood assessed as 2'-deoxy-2'-fluoro-2'-C-methyluridine level at 1000 dpm/pmol after 24 hrs at 37 degC; assay type: ADME, tissue-based; in short: as §3
[40] = Metabolic stability in rhesus monkey whole blood assessed as 2'-deoxy-2'-fluoro-2'-C-methyluridine level at 1000 dpm/pmol after 24 hrs at 37 degC; assay type: ADME, tissue-based, Macaca mulatta; in short: as §3

C[C@@]1(F)[C@H](O)[C@@H](CO)O[C@H]1n1ccc(N)nc1=O
EC90 (Hepatitis C virus): 5.4 µM | Activity (HepG2): > 100 µM | half-life [1]: 5.64 h | half-life [2]: 4.54 h | Tmax [3]: 0.25 h | Cmax [4]: 154000 nM | AUC [5]: 235 µM·h | AUC [6]: 44.1 µM·h | Vc/F (Rhesus monkey [7]): 4.8 L/kg | Vd/F [8]: 21.9 L/kg | remaining at 0.5 h [9]: 100% | remaining at 1 h [10]: 100% | remaining at 2 h [11]: 100% | remaining at 4 h [12]: 100% | remaining at 8 h [13]: 100% | remaining at 10 h [14]: 99.1% | remaining at 24 h [15]: 95.1% | remaining at 48 h [16]: 83.7% | remaining at 0.25 h [17]: 100% | remaining at 0.5 h [18]: 100% | remaining at 1 h [19]: 100% | remaining at 2 h [20]: 100% | remaining at 4 h [21]: 100% | remaining at 8 h [22]: 100% | remaining at 10 h [23]: 97.2% | remaining at 24 h [24]: 93.1% | remaining at 48 h [25]: 80% | CL/F [26]: 48 mL/min/kg | dose excreted at 8 h [27]: 6% | CL/F [28]: 48 mL/min/kg | MRT [29]: 2.5 h | MRT [30]: 7.11 h | Vd [31]: 1.51 L/kg | concentration at 1 h [32]: 3670 nM | concentration at 1 h [33]: 280 nM | concentration [34]: 1380 nM | MAT (Rhesus monkey [35]): 4.61 h | bioavailability [36]: 24% | remaining at 0.25 h [37]: 100% | clearance [38]: 10 mL/min/kg

C[C@@]1(F)[C@H](O)[C@@H](CO)O[C@H]1n1ccc(=O)[nH]c1=O
Stability [39]: 4.9% | Stability [40]: 6.9%
